A selection: hits, their analogues and other compounds. The true share with any hit is near 2.7%.
OXTR potentiate: potentiates the human oxytocin receptor response; CHO-OTR cells, Fluo-8 calcium fluorescence, potentiator mode; 0% = oxytocin EC15, 100% = EC100; AID 2445; P30559; actives 0.061% (n = 320,000); activation, % at 3 µM;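 active = activation above that plate's cutoff, the mean activation of tested compounds plus 3 SD, cut at about 6.6% in these data, passing the limit was not always enough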;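 also: 100% uses oxytocin at 75 nM as the full agonist control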
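Dosing: Single dose, 3.0 µM nominal final compound concentration | Material: Human OTR in CHO cells | Technique: Kinetic Fluo-8 calcium fluorescence | Benchmarks: EC15 oxytocin alone as 0%, 75 nM oxytocin as 100% | Probe or stimulus: Oxytocin at about EC15, sub-maximal agonist stimulus | Incubation: Compound 6 min at room temperature before oxytocin, 100 s read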
OX1R antag-1: human HCRTR1 antagonism; O43613; CHO/OX1R cells, Fluo-8 calcium fluorescence, orexin A; inhibition, % at 5 µM; actives 0.43% (n = 330,000);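 active = inhibition above its plate's threshold, mean inhibition of all tested compounds on the plate plus 3 SD, cut at about 37% in these data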;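 also: 0% = orexin A challenge wells and 100% = SB-334867-A antagonist wells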
Target sequence (O43613 whole entry, looked up): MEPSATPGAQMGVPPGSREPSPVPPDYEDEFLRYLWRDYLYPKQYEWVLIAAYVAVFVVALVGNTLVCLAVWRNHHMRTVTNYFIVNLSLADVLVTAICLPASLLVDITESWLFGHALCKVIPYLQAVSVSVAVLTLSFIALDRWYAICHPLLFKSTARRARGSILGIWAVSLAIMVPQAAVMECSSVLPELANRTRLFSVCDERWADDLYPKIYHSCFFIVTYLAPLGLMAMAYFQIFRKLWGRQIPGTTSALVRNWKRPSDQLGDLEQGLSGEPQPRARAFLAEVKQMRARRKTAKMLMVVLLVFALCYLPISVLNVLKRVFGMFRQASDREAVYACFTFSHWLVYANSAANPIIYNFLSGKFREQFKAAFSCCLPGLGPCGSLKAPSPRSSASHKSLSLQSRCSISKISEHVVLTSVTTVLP
OXTR ag: agonists of human oxytocin receptor; actives 0.32% (n = 320,000); P30559; activation, % at 3 µM; CHO-OTR cells, Fluo-8 calcium fluorescence; normalized: DMSO 0%, oxytocin 100%;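 active = activation above the mean of all tested compounds plus 3 SD, cutoff set per screening run, cut at about 20% in these data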;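 also: peak over basal fluorescence ratio from a 100 s FLIPR kinetic read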
CHO parental Ca: counter-screen: ATP calcium response change in parental CHO cells. inhibition, % at 5.6 µM. parental CHO-K1, ATP-induced calcium, Fluo-8 fluorescence. actives 0.63% (n = 330,000);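 active = inhibition above that plate's mean sample inhibition plus 3 SD, cut at about 26% in these data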;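 also: 0% = ATP-challenged DMSO wells and 100% = DMSO wells without ATP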
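Material: Parental CHO cells | Reagent: ATP | Compound dosing: Single nominal dose of 5.6 µM per compound | Detection: Intracellular calcium via Fluo-8 no-wash fluorescent dye | Read-out: % inhibition of ATP-induced calcium mobilization | Benchmarks: Low control ATP plus DMSO, high control DMSO only | Replicates: Singlicate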
V1R ag counter: V1a receptor agonism, counter-screen for OXTR agonists; CHO-V1R cells, Fluo-8 calcium fluorescence, agonist mode; 0% DMSO, 100% 3 nM vasopressin; activation, % at 3 µM; actives 0.25% (n = 320,000);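 active = activation above the mean activation of all tested compounds plus 3 SD, per screening run, cut at about 20% in these data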;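 also: signal is peak over basal fluorescence ratio across a 100 second FLIPR read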
OX1R antag-2: OX1R (human) antagonism; OX1R-expressing cells, FRET antagonist read-out; actives 1.8% (n = 330,000); inhibition, % at 6.6 µM; in the data active = inhibition mostly above about 38%, no sharp cut-off; inactive = mostly below about 40%;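 also: 0% = agonist challenge alone and 100% = reference antagonist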
An asterisk follows results filed as active.

How did O=C(CC1CC2CCC1C2)NC1CCCCCCC1 (stereo unspecified) do in these assays?
OXTR potentiate: -5.2; OX1R antag-1: -21.4; OXTR ag: -2.0; CHO parental Ca: -15.2; V1R ag counter: -0.5; OX1R antag-2: -4.0

How did Cc1ccc(S(=O)(=O)NCCC(=O)OCc2ccc([N+](=O)[O-])cc2)cc1C do in these assays?
OXTR potentiate: -18.6; OX1R antag-1: 17.3; OXTR ag: 4.5; CHO parental Ca: 40.9*; V1R ag counter: 5.0; OX1R antag-2: 13.8

What do the screens show for `CC(C)(C)OC(=O)N1CCN(C(=O)c2[nH]cnc2C(=O)Nc2cccc(Cl)c2)CC1`?
OXTR potentiate: -5.8; OX1R antag-1: 9.9; OXTR ag: 0.0; CHO parental Ca: -1.4; V1R ag counter: 0.5; OX1R antag-2: 4.1

What do the screens show for `Cc1ccc(N(C(=O)CNC(=O)c2cccs2)C(C(=O)NC2CCCC2)c2ccncc2)cc1` (stereo unspecified)?
OXTR potentiate: -7.8; OX1R antag-1: -37.2; OXTR ag: 0.3; CHO parental Ca: -19.7; V1R ag counter: 1.0; OX1R antag-2: 16.2

Results for Cc1ccc(NS(=O)(=O)c2ccc(C3CCCCC3)cc2)cc1 ?
OXTR potentiate: -12.2; OX1R antag-1: 56.3*; OXTR ag: 8.2; CHO parental Ca: 42.1*; V1R ag counter: 16.6; OX1R antag-2: 11.3

What do the screens show for `Cc1cc(NC(=O)CN2C(=O)NC(C)(c3ccc(OC(F)F)cc3)C2=O)no1` (stereo unspecified)?
OXTR potentiate: -23.5; OX1R antag-1: 0.2; OXTR ag: 14.4; CHO parental Ca: -6.9; V1R ag counter: 14.4; OX1R antag-2: -2.8

How did Cc1ccc2c(c1)-n1c(nc3cc(F)ccc3c1=O)C(Cc1ccc(O)cc1)NC2=O (stereo unspecified) do in these assays?
OXTR potentiate: -1.2; OX1R antag-1: 1.6; OXTR ag: 2.6; CHO parental Ca: -5.9; V1R ag counter: 2.2; OX1R antag-2: 6.7

Results for CCCN(S(=O)(=O)c1ccccc1F)S(=O)(=O)c1ccccc1Br ?
OXTR potentiate: -7.2; OX1R antag-1: 13.8; OXTR ag: 1.0; CHO parental Ca: -10.0; V1R ag counter: 2.2; OX1R antag-2: 68.2*

What do the screens show for `Cc1n[nH]c(C)c1CCCCOc1ccccc1[N+](=O)[O-]`?
OXTR potentiate: -17.3; OX1R antag-1: -11.4; OXTR ag: 11.4; CHO parental Ca: 48.0*; V1R ag counter: 8.2; OX1R antag-2: 58.8*

How did CN(C)n1cccc1/C=C(\C#N)S(=O)(=O)c1ccc(Cl)cc1 do in these assays?
OXTR potentiate: -19.8; OX1R antag-1: 63.3*; OXTR ag: -2.7; CHO parental Ca: 64.8*; V1R ag counter: -2.5; OX1R antag-2: 25.2

What do the screens show for `O=S(=O)(Nc1nc2ccccc2nc1NCc1ccco1)c1ccccc1`?
OXTR potentiate: -15.3; OX1R antag-1: -16.4; OXTR ag: 0.8; CHO parental Ca: -9.4; V1R ag counter: 0.8; OX1R antag-2: 19.9

Results for Cc1[nH]n(-c2ccc([N+](=O)[O-])cc2)c(=O)c1C=NCCN1CCN(C(=O)C(C)C)CC1 ?
OXTR potentiate: -7.5; OX1R antag-1: -7.6; OXTR ag: 0.3; CHO parental Ca: 26.9*; V1R ag counter: 1.1; OX1R antag-2: 17.9

How did O=[N+]([O-])c1ccc2cn[nH]c2c1 do in these assays?
OXTR potentiate: -8.2; OX1R antag-1: -9.5; OXTR ag: -0.2; CHO parental Ca: -1.3; V1R ag counter: 1.1; OX1R antag-2: 49.0*

Results for COc1cc(OC)c(C(=O)O/N=C(\N)c2cccc(C)c2)cc1OC ?
OXTR potentiate: -6.9; OX1R antag-1: -13.7; OXTR ag: -1.8; CHO parental Ca: -26.0; V1R ag counter: 0.1; OX1R antag-2: 36.1*

Results for Cc1ccn2cc(-c3cccc(NC(=O)c4cccs4)c3)nc2c1 ?
OXTR potentiate: 1.1; OX1R antag-1: -15.3; OXTR ag: -1.4; CHO parental Ca: -20.1; V1R ag counter: -0.8; OX1R antag-2: 75.4*

Results for O=C1C(Cl)=C(NC(=O)c2ccccc2)C(=O)C(Cl)=C1NC(=O)c1ccccc1 ?
OXTR potentiate: 2.0; OX1R antag-1: 11.8; OXTR ag: -1.8; CHO parental Ca: 5.4; V1R ag counter: 4.8; OX1R antag-2: 48.5*

How did CC[n+]1c(/C=C/N(C)c2ccccc2)n(-c2ccccc2)c2ccc(-c3nc4ccccc4s3)cc21 do in these assays?
OXTR potentiate: -24.1; OX1R antag-1: 79.4*; OXTR ag: 7.7; CHO parental Ca: 68.6*; V1R ag counter: -0.3; OX1R antag-2: 41.6*

What do the screens show for `COc1cc(/C=C(\C#N)c2nc3ccccc3n2C)cc(OC)c1O`?
OXTR potentiate: -5.1; OX1R antag-1: 8.7; OXTR ag: 25.7*; CHO parental Ca: 14.1; V1R ag counter: 28.6*; OX1R antag-2: 3.5

What do the screens show for `CCOC(=O)C1=CN(Cc2cccc(F)c2)S(=O)(=O)N(C)C1CCc1ccccc1` (stereo unspecified)?
OX1R antag-1: 5.5; CHO parental Ca: -16.2; OX1R antag-2: 18.0

How did COc1ccc(CCNc2nc(-c3ccncc3)cs2)cc1OC do in these assays?
OXTR potentiate: -1.5; OX1R antag-1: -8.2; OXTR ag: 2.6; CHO parental Ca: -18.7; V1R ag counter: 4.1; OX1R antag-2: 26.3

What do the screens show for `NC(=O)c1nnn(-c2ccc([N+](=O)[O-])cc2)c1-c1ccccc1`?
OXTR potentiate: -7.0; OX1R antag-1: -12.8; OXTR ag: 0.0; CHO parental Ca: -2.2; V1R ag counter: 0.4; OX1R antag-2: 43.5*

How did O=C(Nc1ccc2nc3n(c(=O)c2c1)CCCC3)c1cc([N+](=O)[O-])ccc1F do in these assays?
OXTR potentiate: -10.2; OX1R antag-1: -4.4; OXTR ag: -2.1; CHO parental Ca: 8.3; V1R ag counter: -1.2; OX1R antag-2: 52.4*

How did NC(=O)CN1C(=O)NC2(CCOc3ccccc32)C1=O (stereo unspecified) do in these assays?
OXTR potentiate: -12.5; OX1R antag-1: -14.3; OXTR ag: 1.3; CHO parental Ca: 3.9; V1R ag counter: 1.0; OX1R antag-2: 4.7

What do the screens show for `Cc1cc(/C=C2\NC(=S)N(C)C2=O)ccc1N1CCCC1`?
OXTR potentiate: -19.5; OX1R antag-1: 72.1*; OXTR ag: 69.3*; CHO parental Ca: 52.9*; V1R ag counter: 79.4*; OX1R antag-2: 25.9

What do the screens show for `CCSc1nnc(NC(=O)[C@H](C)NC(=O)c2ccccc2Cl)s1`?
OXTR potentiate: -18.9; OX1R antag-1: -30.8; OXTR ag: -0.3; CHO parental Ca: 1.3; V1R ag counter: -0.6; OX1R antag-2: 7.0

Results for COc1ccc(C(C)=O)c(Oc2nc(CN3CCOCC3)nc3scc(-c4cccs4)c23)c1 ?
OXTR potentiate: -7.0; OX1R antag-1: -27.9; OXTR ag: -1.0; CHO parental Ca: -5.3; V1R ag counter: 0.1; OX1R antag-2: 10.2
